How the values were obtained:
Type in all cases: functional, cell-based
D(4) dopamine receptor = target: T1, D(4) dopamine receptor (Homo sapiens, UniProt P21917); experiment: Activity at human recombinant D4.4 receptor expressed in HEK293 cells by FLIPR assay
T1 sequence (P21917 whole entry): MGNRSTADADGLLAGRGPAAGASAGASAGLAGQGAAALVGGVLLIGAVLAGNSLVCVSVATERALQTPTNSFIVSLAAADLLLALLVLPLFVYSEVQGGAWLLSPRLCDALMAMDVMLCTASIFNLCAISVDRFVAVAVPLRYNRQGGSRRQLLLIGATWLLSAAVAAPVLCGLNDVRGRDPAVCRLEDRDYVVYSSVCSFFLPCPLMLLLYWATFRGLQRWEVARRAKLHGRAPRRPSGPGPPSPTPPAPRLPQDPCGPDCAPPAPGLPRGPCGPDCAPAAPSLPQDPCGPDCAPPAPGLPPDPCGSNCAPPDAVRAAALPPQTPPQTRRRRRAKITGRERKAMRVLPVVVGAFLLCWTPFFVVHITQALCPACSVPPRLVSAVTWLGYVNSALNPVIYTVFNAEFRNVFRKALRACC

D(2) dopamine receptor [1] = target: T2, D(2) dopamine receptor (Homo sapiens, UniProt P14416); experiment: Antagonist activity at human recombinant D2 receptor expressed in HEK293 cells by FLIPR assay
D(2) dopamine receptor [2] = target: T2, D(2) dopamine receptor; experiment: Agonist activity at human recombinant D2 receptor expressed in HEK293 cells by FLIPR assay
Outline: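 Calcium flux (FLIPR) in HEK-293 cells coexpressing recombinant human D2L with chimeric Gqo5. Efficacy is the maximal response relative to 10 µM dopamine (100%). EC50 is the concentration giving half-maximal stimulation. Values are means (SEM, n ≥ 3).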

T2 sequence (P14416 whole entry): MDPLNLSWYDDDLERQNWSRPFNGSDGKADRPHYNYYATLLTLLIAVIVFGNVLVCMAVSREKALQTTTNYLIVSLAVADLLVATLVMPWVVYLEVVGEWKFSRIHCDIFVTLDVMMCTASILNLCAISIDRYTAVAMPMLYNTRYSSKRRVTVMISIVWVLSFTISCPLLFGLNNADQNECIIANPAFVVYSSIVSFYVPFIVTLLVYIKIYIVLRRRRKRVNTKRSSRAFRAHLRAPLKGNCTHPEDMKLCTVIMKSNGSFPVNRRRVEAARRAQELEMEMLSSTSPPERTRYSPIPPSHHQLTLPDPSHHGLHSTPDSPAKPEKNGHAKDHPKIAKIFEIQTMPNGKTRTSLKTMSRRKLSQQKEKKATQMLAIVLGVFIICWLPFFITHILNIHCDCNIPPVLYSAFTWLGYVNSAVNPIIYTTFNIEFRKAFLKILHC

SMILES | EC50 (D(4) dopamine receptor) [µM] | IC50 (D(2) dopamine receptor [1]) [µM] | EC50 (D(2) dopamine receptor [2]) [µM]
Cc1ccccc1/C(CCN1CCN(c2ccccn2)CC1)=N/O | 0.0042 | > 10 | > 10
CO/N=C(\CCCN1CCN(c2ccccn2)CC1)c1ccc(F)cc1 | 0.0417 | > 10 | > 10
CO/N=C(\CCN1CCN(c2ccccn2)CC1)c1cc(C)cc(C)c1 | 0.175 | > 10 | > 10
O/N=C(\CN1CCN(c2ccccn2)CC1)c1ccc(F)cc1 | 0.026 | > 10 | > 10
CCO/N=C(\CCN1CCN(c2ncccn2)CC1)c1ccccc1 | 0.615 | > 10 | > 10
O/N=C(/CCN1CCN(c2ccccn2)CC1)c1cc(F)cc(F)c1 | 0.0175 | > 10 | > 10
CCCCO/N=C(\CCN1CCN(c2ccccn2)CC1)c1ccccc1 | 0.382 | > 10 | > 10
O/N=C(/CCCN1CCN(c2ccccn2)CC1)c1ccc(F)cc1 | 0.0593 | > 10 | > 10
O/N=C(\CCN1CCN(c2ccccn2)CC1)c1cccc(F)c1 | 0.0171 | > 10 | > 10
O/N=C(\CCCN1CCN(c2ccccn2)CC1)c1ccc(F)cc1 | 0.0095 | > 10 | > 10
Cc1cc(C)cc(/C(CCN2CCN(c3ccccn3)CC2)=N/O)c1 | 0.0458 | > 10 | > 10
CO/N=C(\CCN1CCN(c2ccccn2)CC1)c1ccc(Br)cc1 | 0.183 | > 10 | > 10
C=CCO/N=C(\CCN1CCN(c2ccccn2)CC1)c1ccccc1 | 0.35 | > 10 | > 10
CCO/N=C(\CCN1CCN(c2ncccc2C#N)CC1)c1ccccc1 | 0.139 | > 10 | > 10
CCCO/N=C(\CCN1CCN(c2ccccn2)CC1)c1ccccc1 | 0.32 | > 10 | > 10
CO/N=C(\CCN1CCN(c2ccccc2OC(C)C)CC1)c1ccc(F)cc1 | 0.594 | > 10 | > 10
Cc1cccc(/C(=N/O)C(O)CN2CCN(c3ccccn3)CC2)c1 (centres undefined) | 0.0049 | > 10 | > 10
Cc1ccc(O)c(/C(CCN2CCN(c3ccccn3)CC2)=N/O)c1 | 0.0192 | > 10 | > 10
O/N=C(/CCN1CCN(c2ccccn2)CC1)c1ccccc1 | 0.0217 | > 10 | > 10
CO/N=C(/CCN1CCN(c2ccccn2)CC1)c1ccc(Br)cc1 | 0.082 | > 10 | > 10
CO/N=C(/CCN1CCN(c2ccccn2)CC1)c1ccc(Cl)c(Cl)c1 | 0.341 | > 10 | > 10
Cc1ccc(OCc2ccccc2)c(/C(CCN2CCN(c3ccccn3)CC2)=N/O)c1 | > 10 | > 10 | > 10
CO/N=C(/c1cccnc1)C(O)CN1CCN(c2ccccn2)CC1 (centres undefined) | 0.123 | > 10 | > 10

SMILES | EC50 (D(4) dopamine receptor) [µM] | IC50 (D(2) dopamine receptor [1]) [µM] | EC50 (D(2) dopamine receptor [2]) [µM]
COC(CN1CCN(c2ccccn2)CC1)/C(=N/O)c1cccc(C)c1 (centres undefined) | 5.37 | > 10 | > 10
CO/N=C(/CCN1CCN(c2ccccc2OC(C)C)CC1)c1ccc(F)cc1 | 0.601 | > 10 | > 10
CO/N=C(/CCN1CCN(c2ccccn2)CC1)c1ccccc1Cl | 0.0572 | > 10 | > 10
CO/N=C(/CN1CCN(c2ccccn2)CC1)c1ccc(F)cc1 | 4.29 | > 10 | > 10
CCO/N=C(\CCN1CCN(c2cccc(OC)c2)CC1)c1ccccc1 | 2.68 | > 10 | > 10
CO/N=C(\CCN1CCC(c2cccc[n+]2[O-])CC1)c1ccc(Cl)cc1 | 0.084 | > 10 | > 10
CO/N=C(\CCN1CCN(c2ccccn2)CC1)c1ccc(Cl)c(C)c1 | 0.135 | > 10 | > 10
O/N=C(\CCN1CCN(c2ccccn2)CC1)c1ccc(F)cc1 | 0.031 | > 10 | > 10
CO/N=C(/CCN1CCN(c2ccccn2)CC1)c1cc(C)cc(C)c1 | 0.0747 | > 10 | > 10
CO/N=C(/c1ccc(Cl)cc1)C(CN1CCN(c2ccccn2)CC1)OC (centres undefined) | 0.285 | > 10 | > 10
CCO/N=C(\CCN1CCN(c2ccccc2C#N)CC1)c1ccccc1 | 0.0487 | > 10 | > 10
CO/N=C(\CCN1CCN(c2ccccn2)CC1)c1cccc(C#N)c1 | 0.0637 | > 10 | > 10
CO/N=C(/CCN1CCN(c2ccccn2)CC1)c1ccccc1 | 0.0241 | > 10 | > 10
CO/N=C(/CCN1CCN(c2ccccn2)CC1)c1cccc(Cl)c1 | 0.113 | > 10 | > 10
CO/N=C(/CCN1CCC(c2cccc[n+]2[O-])CC1)c1ccc(Cl)cc1 | 0.0464 | > 10 | > 10
O/N=C(\CCN1CCN(c2ccccn2)CC1)c1ccc(Cl)cc1 | 0.475 | > 10 | > 10
CCO/N=C(\CCN1CCN(c2ccc(OC)cc2)CC1)c1ccccc1 | > 10 | > 10 | > 10
O/N=C(\CCN1CCN(c2ccccn2)CC1)c1cc(F)cc(F)c1 | 0.0194 | > 10 | > 10
CO/N=C(/CCN1CCN(c2ccccn2)CC1C)c1ccc(Cl)cc1 (centres undefined) | 0.099 | > 10 | > 10
O/N=C(/CN1CCN(c2ccccn2)CC1)c1ccc(F)cc1 | > 10 | > 10 | > 10
CO/N=C(\CCN1CCN(c2ccccn2)CC1)c1ccc(Cl)cc1Cl | 0.249 | > 10 | > 10
CO/N=C(/CCN1CCN(c2ccccn2)CC1)c1ccccc1C | 0.0401 | > 10 | > 10
CCO/N=C(\CCN1CCN(c2ncccc2C)CC1)c1ccccc1 | 0.253 | > 10 | > 10

SMILES | EC50 (D(4) dopamine receptor) [µM] | IC50 (D(2) dopamine receptor [1]) [µM] | EC50 (D(2) dopamine receptor [2]) [µM]
O/N=C(\CCN1CCN(c2nccs2)CC1)c1ccccc1 | 0.0495 | > 10 | > 10
CO/N=C(\CCN1CCCC(c2ccccn2)C1)c1ccc(Cl)cc1 (centres undefined) | 0.606 | > 10 | > 10
COC(CN1CCN(c2ccccn2)CC1)/C(=N\O)c1cccc(C)c1 (centres undefined) | 0.0345 | > 10 | > 10
CCO/N=C(\CCN1CCN(c2ccccc2OC)CC1)c1ccccc1 | 0.338 | > 10 | > 10
CCO/N=C(\CCN1CCN(c2ccccc2)CC1)c1ccccc1 | 0.109 | > 10 | > 10
CO/N=C(/c1ccc(Cl)cc1)C(COC(C)C)CN1CCN(c2ccccn2)CC1 (centres undefined) | 3.21 | > 10 | > 10
CO/N=C(/CCN1CCN(c2ccccn2)CC1)c1ccc(F)c(Cl)c1 | 0.095 | > 10 | > 10
CO/N=C(/CCN1CCN(c2ccccn2)CC1)c1ccc(C)c(C)c1 | 0.091 | > 10 | > 10
CC(C)O/N=C(\CCN1CCN(c2ccccn2)CC1)c1ccccc1 | 0.164 | > 10 | > 10
CO/N=C(/CCN1CCN(c2ccccn2)CC1)c1ccc(Cl)cc1Cl | 0.296 | > 10 | > 10
CCO/N=C1/c2ccccc2CCC1CN1CCN(c2ccccn2)CC1 (centres undefined) | 4.76 | > 10 | > 10
CCO/N=C(/CCN1CCN(c2ccccn2)CC1)c1ccccc1 | 0.045 | > 10 | > 10
CO/N=C(\CCN1CCN(c2ccccn2)CC1)c1ccccc1Cl | 0.0423 | > 10 | > 10
O/N=C(\CCN1CCN(c2ccccn2)CC1)c1cccc(Cl)c1 | 0.0119 | > 10 | > 10
O/N=C(\CCN1CCN(c2ccccn2)CC1)c1ccccc1Cl | 0.024 | > 10 | > 10
O/N=C(\CCN1CCN(c2ccccn2)CC1)c1ccc(F)cc1F | 0.0089 | > 10 | > 10
Cc1ccccc1/C(CCN1CCN(c2ccccn2)CC1)=N\O | 0.0203 | > 10 | > 10
N#Cc1cccnc1N1CCN(CC/C(=N/O)c2ccccc2)CC1 | 0.02 | > 10 | > 10
N#Cc1cccnc1N1CCN(CC/C(=N\O)c2ccccc2)CC1 | 0.018 | > 10 | > 10
Cc1cccc(/C(=N\O)C(O)CN2CCN(c3ccccn3)CC2)c1 (centres undefined) | 0.0448 | > 10 | > 10
O/N=C(/CCN1CCN(c2ccccn2)CC1)c1ccccc1Cl | 0.025 | > 10 | > 10
CO/N=C(\c1ccc(Cl)cc1)C(CN1CCN(c2ccccn2)CC1)OC (centres undefined) | 0.195 | > 10 | > 10

From ChEMBL document CHEMBL1145336, “1-aryl-3-(4-pyridine-2-ylpiperazin-1-yl)propan-1-one oximes as potent dopamine D4 receptor agonists for the treatment of erectile dysfunction” (J Med Chem, 2006)
